Results published in ChEMBL document CHEMBL5335788, “Synthesis and evaluation of aromatic BDSF bioisosteres on biofilm formation and colistin sensitivity in pathogenic bacteria” (Eur J Med Chem, 2023).
The source made the active and inactive calls. The calls are words filed in the database; no cut-off is given here.

What was measured:
[1] = tested on: Burkholderia multivorans; assay: Potentiation of colistin-induced antibacterial activity against Burkholderia multivorans B10 assessed as colistin MIC at 50 uM incubated for 20 hrs by susceptibility testing (Rvb > 128 ug/ml); assay type: functional
In short: (§1)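 Colistin MIC by broth microdilution in cation-adjusted Mueller-Hinton broth, log-phase cells at final 5×10^5 cfu/mL. Two-fold colistin dilutions in duplicate with sulfonamide at final 0.05 mM (from 10 mM DMSO stock); 20 h at 37 °C. OD550 read. MIC taken as the lowest colistin level reducing growth ≥80% versus growth control. At least two replicates.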

[2] = tested on: Acinetobacter baumannii; assay: Antimicrobial activity against Acinetobacter baumannii ATCC 15308 assessed as microbial growth inhibition at 50 uM incubated for 20 hrs by broth microdilution method; assay type: functional, organism-based
In short: (§2)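 Overnight cultures in cation-adjusted Mueller-Hinton broth, subcultured 1:100; log-phase cells at final 1×10^5 cfu/mL exposed to sulfonamide at final 0.05 mM (from 10 mM DMSO stock) for 20 h at 37 °C. OD550 read after shaking. Growth expressed as percent of 0.5% DMSO control wells. Screened at least twice.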

[3] = tested on: Escherichia coli; assay: Antimicrobial activity against Escherichia coli ATCC 9637 assessed as microbial growth inhibition at 50 uM incubated for 20 hrs by broth microdilution method; assay type: functional, organism-based; in short: as §2
[4] = tested on: Pseudomonas aeruginosa; assay: Antimicrobial activity against Pseudomonas aeruginosa PAO1 assessed as microbial growth inhibition at 50 uM incubated for 20 hrs by broth microdilution method; assay type: functional, organism-based; in short: as §2
[5] = tested on: Stenotrophomonas maltophilia; assay: Antimicrobial activity against Stenotrophomonas maltophilia K279a assessed as microbial growth inhibition at 50 uM incubated for 20 hrs by broth microdilution method; assay type: functional, organism-based; in short: as §2
[6] = tested on: Burkholderia multivorans; assay: Antimicrobial activity against Burkholderia multivorans B10 assessed as microbial growth inhibition at 50 uM incubated for 20 hrs by broth microdilution method; assay type: functional, organism-based; in short: as §2
[7] = tested on: Escherichia coli; assay: Inhibition of biofilm formation in Escherichia coli ATCC 9637 at 0.05 mM incubated for 24 hrs by crystal violet method relative to control; assay type: functional; conditions: ATCC 9637, 24 h
In short: (§3)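 Crystal violet assay in LB: log-phase bacteria at final 1×10^5 cfu/mL with sulfonamide at final 0.05 mM, 24 h at 37 °C. Biomass read at OD620, then wells washed, biofilm heat-fixed 65 °C 15 min, stained 0.1% crystal violet 15 min, dye eluted in 30% acetic acid, OD550 read. Neat DMSO control taken as 100%. Duplicates, at least two independent experiments; one-way ANOVA.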

[8] = tested on: Burkholderia multivorans; assay: Inhibition of biofilm formation in Burkholderia multivorans B10 at 0.05 mM incubated for 24 hrs by crystal violet method relative to control; assay type: functional; conditions: B10, 24 h; in short: as §3
[9] = tested on: Pseudomonas aeruginosa; assay: Inhibition of biofilm formation in Pseudomonas aeruginosa PAO1 at 0.05 mM incubated for 24 hrs by crystal violet method; assay type: functional, organism-based; in short: as §3
[10] = tested on: Stenotrophomonas maltophilia; assay: Inhibition of biofilm formation in Stenotrophomonas maltophilia K279a clinical isolate of rpf-1 subpopulation at 0.05 mM incubated for 24 hrs by crystal violet method; assay type: functional, organism-based; in short: as §3
[11] = tested on: Acinetobacter baumannii; assay: Potentiation of colistin-induced antibacterial activity against Acinetobacter baumannii ATCC 15308 assessed as colistin MIC at 50 uM incubated for 20 hrs by susceptibility testing (reference value: 0.25 to 0.5 ug/ml); assay type: functional; in short: as §1
[12] = tested on: Escherichia coli; assay: Potentiation of colistin-induced antibacterial activity against Escherichia coli ATCC 9637 assessed as colistin MIC at 50 uM incubated for 20 hrs by susceptibility testing (reference value: 0.125 to 0.25 ug/ml); assay type: functional; in short: as §1
[13] = tested on: Burkholderia cepacia; assay: Potentiation of colistin-induced antibacterial activity against Burkholderia cepacia R6193 assessed as colistin MIC at 50 uM incubated for 20 hrs by susceptibility testing (Rvb > 256 ug/ml); assay type: functional; in short: as §1
[14] = tested on: Burkholderia cenocepacia; assay: Potentiation of colistin-induced antibacterial activity against Burkholderia cenocepacia 289 assessed as colistin MIC at 50 uM incubated for 20 hrs by susceptibility testing (Rvb > 256 ug/ml); assay type: functional; in short: as §1
[15] = tested on: Pseudomonas aeruginosa; assay: Potentiation of colistin-induced antibacterial activity against Pseudomonas aeruginosa assessed as colistin MIC at 50 uM incubated for 20 hrs by susceptibility testing (reference value: 1 to 2 ug/ml); assay type: functional; in short: as §1
[16] = tested on: Stenotrophomonas maltophilia; assay: Potentiation of colistin-induced antibacterial activity against Stenotrophomonas maltophilia K279a assessed as colistin MIC at 50 uM incubated for 20 hrs by susceptibility testing (reference value: 2 to 8 ug/ml); assay type: functional; in short: as §1
[17] = Toxicity in Galleria mellonella larva assessed as larval survival at 50 uM
[18] = tested on: Stenotrophomonas maltophilia; assay: Potentiation of colistin-induced antibacterial activity against Stenotrophomonas maltophilia K279a infected in Galleria mellonella larva at 50 uM; assay type: functional, organism-based
In short: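 Larvae 300–400 mg, at least 15 per group, infected in last proleg with 1×10^4 cfu S. maltophilia K279a in PBS. After 60 min at 37 °C, chilled 15 min on ice, then injected with 5 μL PBS holding colistin at final 0.5 μg/mL, sulfonamide at final 50 μM, or both; 0.5% DMSO vehicle control. Kept at 37 °C, survival scored every 24 h for Kaplan-Meier curves. At least two larval batches.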

[19] = Toxicity in Galleria mellonella larva assessed as larval survival at 50 uM in presence of colistin

Compound: CCCCCCCCCc1ccccc1C(=O)NS(=O)(=O)c1ccc(I)cc1
- MIC [1]: > 128 µg/mL
- growth inhibition (GI) [2]: inactive
- growth inhibition (GI) [3]: inactive
- growth inhibition (GI) [4]: inactive
- growth inhibition (GI) [5]: Active
- growth inhibition (GI) [6]: Active
- inhibition at 50 µM [7]: 68%
- inhibition at 50 µM [8]: 35%
- inhibition [9]: inactive
- inhibition [10]: inactive
- MIC [11]: 2 µg/mL
- MIC [12]: > 1 µg/mL
- MIC [13]: > 256 µg/mL
- MIC [14]: > 256 µg/mL
- MIC [15]: 8 µg/mL
- MIC [16]: 4 µg/mL
- Activity [17]: Non-Toxic

Compound: CCCCCCCCCc1ccccc1C(=O)NS(=O)(=O)C(C)(C)C
- MIC [1]: > 128 µg/mL
- growth inhibition (GI) [2]: inactive
- growth inhibition (GI) [3]: inactive
- growth inhibition (GI) [4]: inactive
- inhibition at 50 µM [8]: > 35%
- inhibition [9]: inactive
- inhibition [10]: inactive
- MIC [11]: 0.25 µg/mL
- MIC [12]: 0.5 µg/mL
- MIC [13]: > 256 µg/mL
- MIC [14]: > 256 µg/mL
- MIC [15]: 1 µg/mL
- MIC [16]: 0.5 µg/mL
- Activity [17]: Non-Toxic
- Activity [18]: Active
- Activity [19]: Non-Toxic
